Data as given in ChEMBL document CHEMBL1240405, “Activity of a new cephalosporin, CXA-101 (FR264205), against beta-lactam-resistant Pseudomonas aeruginosa mutants selected in vitro and after antipseudomonal treatment of intensive care unit patients” (2010).
Converted amounts (≈) assume the structure as drawn.

Experiments:
Format in all cases: functional
Pseudomonas aeruginosa [1] = test: Antimicrobial activity against beta-lactam resistant Pseudomonas aeruginosa PAO1 by broth microdilution method
Procedure, shortened: (§1)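 Broth microdilution MICs per CLSI M100-S18, over 0.12 to 256 μg/ml. Strains are PAO1 and its mutants. oprD mutants were selected overnight on Mueller-Hinton agar with 4 μg/ml imipenem, passaged antibiotic-free, then confirmed by oprD amplification and sequencing. PAO1 and ATCC 27853 were run alongside as quality controls.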

Pseudomonas aeruginosa [2] = test: Antimicrobial activity against beta-lactam resistant Pseudomonas aeruginosa PAO1 deficient in ampD and ampDh3 gene selected in vitro after antipseudomonal treatment of intensive care unit patient by broth microdilution method; procedure, shortened: as §1
Pseudomonas aeruginosa [3] = test: Antimicrobial activity against beta-lactam resistant Pseudomonas aeruginosa PAO1 deficient in ampD, […] gene selected in vitro after antipseudomonal treatment of intensive care unit patient by broth microdilution method; procedure, shortened: as §1
Pseudomonas aeruginosa [4] = test: Antimicrobial activity against beta-lactam resistant Pseudomonas aeruginosa PAO1 deficient in ampD and dacB gene selected in vitro after antipseudomonal treatment of intensive care unit patient by broth microdilution method; procedure, shortened: as §1
Pseudomonas aeruginosa [5] = test: Antimicrobial activity against beta-lactam resistant Pseudomonas aeruginosa PAOD2 harboring oprD spontaneous mutant selected in vitro after antipseudomonal treatment of intensive care unit patient by broth microdilution method; procedure, shortened: as §1
Pseudomonas aeruginosa [6] = test: Antimicrobial activity against beta-lactam resistant Pseudomonas aeruginosa PAOD3 harboring oprD spontaneous mutant selected in vitro after antipseudomonal treatment of intensive care unit patient by broth microdilution method; procedure, shortened: as §1
Pseudomonas aeruginosa [7] = test: Antimicrobial activity against beta-lactam resistant Pseudomonas aeruginosa PAOD1 harboring oprD spontaneous mutant and deficient in ampD gene selected in vitro after antipseudomonal treatment of intensive care unit patient by broth microdilution method; procedure, shortened: as §1
Pseudomonas aeruginosa [8] = test: Antimicrobial activity against beta-lactam resistant beta-lactam resistant Pseudomonas aeruginosa PAOD3 harboring oprD spontaneous mutant and deficient in ampD gene selected in vitro after antipseudomonal treatment of intensive care unit patient by broth microdilution method; procedure, shortened: as §1
Pseudomonas aeruginosa [9] = test: Antimicrobial activity against beta-lactam resistant Pseudomonas aeruginosa PAOD1 harboring oprD spontaneous mutant and deficient in dacB gene selected in vitro after antipseudomonal treatment of intensive care unit patient by broth microdilution method; procedure, shortened: as §1
Pseudomonas aeruginosa [10] = test: Antimicrobial activity against beta-lactam resistant Pseudomonas aeruginosa PAOD2 harboring oprD spontaneous mutant and deficient in dacB gene selected in vitro after antipseudomonal treatment of intensive care unit patient by broth microdilution method; procedure, shortened: as §1
Pseudomonas aeruginosa [11] = test: Antimicrobial activity against beta-lactam resistant Pseudomonas aeruginosa PAOD3 harboring oprD spontaneous mutant and deficient in dacB gene selected in vitro after antipseudomonal treatment of intensive care unit patient by broth microdilution method; procedure, shortened: as §1
Pseudomonas aeruginosa [12] = test: Antimicrobial activity against beta-lactam resistant Pseudomonas aeruginosa PA01 deficient in dacB gene by broth microdilution method; procedure, shortened: as §1
Pseudomonas aeruginosa [13] = test: Induction of ampC expression in beta-lactam resistant Pseudomonas aeruginosa PAO1 at 50 ug/mL
Procedure, shortened: (§2)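 ampC expression measured by real-time RT-PCR in PAO1 and its mutants, under basal conditions and after induction with 50 μg/ml cefoxitin.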

Pseudomonas aeruginosa [14] = test: Induction of ampC expression in beta-lactam resistant Pseudomonas aeruginosa PAO1 deficient in ampD gene selected in vitro after antipseudomonal treatment of intensive care unit patient at 50 ug/mL; procedure, shortened: as §2
Pseudomonas aeruginosa [15] = test: Induction of ampC expression in beta-lactam resistant Pseudomonas aeruginosa PAO1 deficient in ampD and ampDh3 gene selected in vitro after antipseudomonal treatment of intensive care unit patient at 50 ug/mL; procedure, shortened: as §2
Pseudomonas aeruginosa [16] = test: Induction of ampC expression in beta-lactam resistant Pseudomonas aeruginosa PAO1 deficient in ampD, […] gene selected in vitro after antipseudomonal treatment of intensive care unit patient at 50 ug/mL; procedure, shortened: as §2
Pseudomonas aeruginosa [17] = test: Induction of ampC expression in beta-lactam resistant Pseudomonas aeruginosa PA01 deficient in dacB gene at 50 ug/mL; procedure, shortened: as §2
Pseudomonas aeruginosa [18] = test: Induction of ampC expression in beta-lactam resistant Pseudomonas aeruginosa PAO1 deficient in ampD and dacB gene selected in vitro after antipseudomonal treatment of intensive care unit patient at 50 ug/ml; procedure, shortened: as §2
Pseudomonas aeruginosa [19] = test: Antimicrobial activity against beta-lactam resistant Pseudomonas aeruginosa PAO1 deficient in ampD gene selected in vitro after antipseudomonal treatment of intensive care unit patient by broth microdilution method; procedure, shortened: as §1
Pseudomonas aeruginosa [20] = test: Antimicrobial activity against beta-lactam resistant Pseudomonas aeruginosa PAOD1 harboring oprD spontaneous mutant selected in vitro after antipseudomonal treatment of intensive care unit patient by broth microdilution method; procedure, shortened: as §1
Pseudomonas aeruginosa [21] = test: Antimicrobial activity against beta-lactam resistant Pseudomonas aeruginosa PAOD2 harboring oprD spontaneous mutant and deficient in ampD gene by selected in vitro after antipseudomonal treatment of intensive care unit patient by broth microdilution method; procedure, shortened: as §1
Pseudomonas aeruginosa [22] = test: Antimicrobial activity against Pseudomonas aeruginosa clinical isolate assessed as resistant isolates selected in vitro after antipseudomonal treatment of intensive care unit patient by CLSI method

Row | Structure (SMILES) | MIC (Pseudomonas aeruginosa [1]) | MIC (Pseudomonas aeruginosa [2]) | MIC (Pseudomonas aeruginosa [3]) | MIC (Pseudomonas aeruginosa [4]) | MIC (Pseudomonas aeruginosa [5]) | MIC (Pseudomonas aeruginosa [6]) | MIC (Pseudomonas aeruginosa [7]) | MIC (Pseudomonas aeruginosa [8]) | MIC (Pseudomonas aeruginosa [9]) | MIC (Pseudomonas aeruginosa [10]) | MIC (Pseudomonas aeruginosa [11]) | MIC (Pseudomonas aeruginosa [12]) | other results
1 | CO/N=C(\C(=O)N[C@@H]1C(=O)N2C(C(=O)[O-])=C(C[N+]3(C)CCCC3)CS[C@H]12)c1csc(N)n1 | 2 µg/mL (≈ 4.16 µM) | 8 µg/mL (≈ 16.6 µM) | 8 µg/mL (≈ 16.6 µM) | 32 µg/mL (≈ 66.6 µM) | 2 µg/mL (≈ 4.16 µM) | 2 µg/mL (≈ 4.16 µM) | 4 µg/mL (≈ 8.32 µM) | 8 µg/mL (≈ 16.6 µM) | 32 µg/mL (≈ 66.6 µM) | 32 µg/mL (≈ 66.6 µM) | 32 µg/mL (≈ 66.6 µM) | 16 µg/mL (≈ 33.3 µM) | 
2 | C[C@H]1[C@H](NC(=O)/C(=N\OC(C)(C)C(=O)O)c2csc(N)n2)C(=O)N1S(=O)(=O)O [AZTREONAM] | 4 µg/mL (≈ 9.19 µM) | 32 µg/mL (≈ 73.5 µM) | 32 µg/mL (≈ 73.5 µM) | 128 µg/mL (≈ 294 µM) | 4 µg/mL (≈ 9.19 µM) | 4 µg/mL (≈ 9.19 µM) | 8 µg/mL (≈ 18.4 µM) | 8 µg/mL (≈ 18.4 µM) | 32 µg/mL (≈ 73.5 µM) | 32 µg/mL (≈ 73.5 µM) | 32 µg/mL (≈ 73.5 µM) | 32 µg/mL (≈ 73.5 µM) | 
3 | CO[C@@]1(NC(=O)Cc2cccs2)C(=O)N2C(C(=O)O)=C(COC(N)=O)CS[C@@H]21 [CEFOXITIN] |  |  |  |  |  |  |  |  |  |  |  |  | fold change (FC) (Pseudomonas aeruginosa [13]): 50; fold change (FC) (Pseudomonas aeruginosa [14]): 134; fold change (FC) (Pseudomonas aeruginosa [15]): 1014; fold change (FC) (Pseudomonas aeruginosa [16]): 1105; fold change (FC) (Pseudomonas aeruginosa [17]): 232; fold change (FC) (Pseudomonas aeruginosa [18]): 1950
4 | CC(C)(O/N=C(\C(=O)N[C@@H]1C(=O)N2C(C(=O)[O-])=C(C[n+]3ccccc3)CS[C@H]12)c1csc(N)n1)C(=O)O [CEFTAZIDIME] | 2 µg/mL (≈ 3.66 µM) | 32 µg/mL (≈ 58.5 µM) | 32 µg/mL (≈ 58.5 µM) | 128 µg/mL (≈ 234 µM) | 2 µg/mL (≈ 3.66 µM) | 2 µg/mL (≈ 3.66 µM) | 16 µg/mL (≈ 29.3 µM) | 16 µg/mL (≈ 29.3 µM) | 32 µg/mL (≈ 58.5 µM) | 32 µg/mL (≈ 58.5 µM) | 32 µg/mL (≈ 58.5 µM) | 32 µg/mL (≈ 58.5 µM) | MIC (Pseudomonas aeruginosa [19]): 8 µg/mL (≈ 14.6 µM); MIC (Pseudomonas aeruginosa [20]): 2 µg/mL (≈ 3.66 µM); MIC (Pseudomonas aeruginosa [21]): 16 µg/mL (≈ 29.3 µM); Activity (Pseudomonas aeruginosa [22]): 81%
